{"source": "ChEMBL document CHEMBL1147561", "about": "“Application of the four-component Ugi condensation for the preparation of sulfated glycoconjugate libraries” (Bioorg Med Chem Lett, 2004)", "key": {"[1]": {"target": "T1, Fibroblast growth factor 2 (Homo sapiens, UniProt P09038)", "T1 sequence (P09038 143-288 limits assumed)": "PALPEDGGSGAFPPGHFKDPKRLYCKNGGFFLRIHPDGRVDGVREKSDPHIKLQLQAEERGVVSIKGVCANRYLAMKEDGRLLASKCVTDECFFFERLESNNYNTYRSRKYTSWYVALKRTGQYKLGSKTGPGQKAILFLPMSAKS", "assay": "Binding affinity for human fibroblast growth factor 2 in surface plasmon resonance (SPR) assay", "outline": "(§1)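 SPR solution affinity format: growth factor pre-equilibrated with ligand in solution, mixture passed over a heparin-immobilized sensor chip. Free (unbound) growth factor binding to heparin raises the SPR response and gives its concentration. Kd calculated from the decline in free growth factor concentration versus ligand concentration. Values are mean and SD of at least two independent measurements.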"}, "[2]": {"target": "Fibroblast growth factor 1 (Homo sapiens, UniProt P05230)", "sequence (P05230 whole entry)": "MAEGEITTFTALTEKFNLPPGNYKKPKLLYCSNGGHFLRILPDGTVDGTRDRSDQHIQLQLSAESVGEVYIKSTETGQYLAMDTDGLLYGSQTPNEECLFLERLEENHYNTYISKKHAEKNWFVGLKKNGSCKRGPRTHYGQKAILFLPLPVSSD", "assay": "Binding affinity for human fibroblast growth factor 1 in surface plasmon resonance (SPR) assay", "outline": "as §1"}, "[3]": {"target": "T1, Fibroblast growth factor 2", "assay": "Binding affinity for human fibroblast growth factor 2 in surface plasmon resonance (SPR) assay (No binding)", "outline": "as §1"}}}
{"smiles": "O=C(CN(CCOS(=O)(=O)O)C(=O)C1OC(OS(=O)(=O)O)C(OS(=O)(=O)O)C(OS(=O)(=O)O)C1OS(=O)(=O)O)NC1CCCCC1", "note": "(centres undefined)", "values": [{"measurement": "Kd", "setting": "[1]", "value": "> 800", "unit": "µM"}, {"measurement": "Kd", "setting": "[2]", "value": 2340, "unit": "µM"}]}
{"smiles": "O=C(NC1CCCCC1)C(c1ccccc1)N(Cc1ccccc1)C(=O)C1OC(OS(=O)(=O)O)C(OS(=O)(=O)O)C(OS(=O)(=O)O)C1OS(=O)(=O)O", "note": "(centres undefined)", "values": [{"measurement": "Kd", "setting": "[2]", "value": 62.5, "unit": "µM"}, {"measurement": "Kd", "setting": "[3]", "value": "> 800", "unit": "µM"}]}
{"smiles": "O=C(CN(Cc1ccccc1)C(=O)C1OC(OS(=O)(=O)O)C(OS(=O)(=O)O)C(OS(=O)(=O)O)C1OS(=O)(=O)O)NC1CCCCC1", "note": "(centres undefined)", "values": [{"measurement": "Kd", "setting": "[1]", "value": 254, "unit": "µM"}, {"measurement": "Kd", "setting": "[2]", "value": 122, "unit": "µM"}]}
{"smiles": "CO[C@H]1O[C@@H](COCC(=O)N(CC(=O)NC2CCCCC2)[C@H]2CC[C@H](N(CC(=O)NC3CCCCC3)C(=O)COC[C@@H]3O[C@H](OC)[C@H](OS(=O)(=O)O)[C@@H](OS(=O)(=O)O)[C@@H]3OS(=O)(=O)O)CC2)[C@@H](OS(=O)(=O)O)[C@H](OS(=O)(=O)O)[C@H]1OS(=O)(=O)O", "values": [{"measurement": "Kd", "setting": "[1]", "value": 27.9, "unit": "µM"}, {"measurement": "Kd", "setting": "[2]", "value": 32.6, "unit": "µM"}]}
{"smiles": "CO[C@H]1O[C@@H](COCC(=O)N(CC(=O)NCCO[C@H]2O[C@@H](COS(=O)(=O)O)[C@@H](OS(=O)(=O)O)[C@H](OS(=O)(=O)O)[C@H]2OS(=O)(=O)O)Cc2ccccc2)[C@@H](OS(=O)(=O)O)[C@H](OS(=O)(=O)O)[C@H]1OS(=O)(=O)O", "values": [{"measurement": "Kd", "setting": "[1]", "value": 16, "unit": "µM"}, {"measurement": "Kd", "setting": "[2]", "value": 4.84, "unit": "µM"}]}
{"smiles": "CO[C@H]1O[C@@H](COCC(=O)N(CC(=O)NC2CCCCC2)Cc2ccccc2)[C@@H](OS(=O)(=O)O)[C@H](OS(=O)(=O)O)[C@H]1OS(=O)(=O)O", "values": [{"measurement": "Kd", "setting": "[1]", "value": 200, "unit": "µM"}, {"measurement": "Kd", "setting": "[2]", "value": 260, "unit": "µM"}]}
{"smiles": "CO[C@H]1O[C@@H](COCC(=O)N(CCS(=O)(=O)O)CC(=O)NC2CCCCC2)[C@@H](OS(=O)(=O)O)[C@H](OS(=O)(=O)O)[C@H]1OS(=O)(=O)O", "values": [{"measurement": "Kd", "setting": "[1]", "value": 551, "unit": "µM"}, {"measurement": "Kd", "setting": "[2]", "value": 296, "unit": "µM"}]}
{"smiles": "CC(C)(CC(=O)N(CCO[C@H]1O[C@@H](COS(=O)(=O)O)[C@@H](OS(=O)(=O)O)[C@H](OS(=O)(=O)O)[C@H]1OS(=O)(=O)O)CC(=O)NC1CCCCC1)CC(=O)N(CCO[C@H]1O[C@@H](COS(=O)(=O)O)[C@@H](OS(=O)(=O)O)[C@H](OS(=O)(=O)O)[C@H]1OS(=O)(=O)O)CC(=O)NC1CCCCC1", "values": [{"measurement": "Kd", "setting": "[1]", "value": 34, "unit": "µM"}, {"measurement": "Kd", "setting": "[2]", "value": 10, "unit": "µM"}]}
{"smiles": "CC(=O)N(CC(=O)NCCO[C@H]1O[C@@H](COS(=O)(=O)O)[C@@H](OS(=O)(=O)O)[C@H](OS(=O)(=O)O)[C@H]1OS(=O)(=O)O)Cc1ccccc1", "values": [{"measurement": "Kd", "setting": "[1]", "value": 287, "unit": "µM"}, {"measurement": "Kd", "setting": "[2]", "value": 34.3, "unit": "µM"}]}
{"smiles": "O=C(CN(Cc1ccccc1)C(=O)CO[C@@H]1[C@H](OS(=O)(=O)O)O[C@H](COS(=O)(=O)O)[C@H](OS(=O)(=O)O)[C@H]1OS(=O)(=O)O)NCCO[C@H]1O[C@@H](COS(=O)(=O)O)[C@@H](OS(=O)(=O)O)[C@H](OS(=O)(=O)O)[C@H]1OS(=O)(=O)O", "values": [{"measurement": "Kd", "setting": "[1]", "value": 85, "unit": "µM"}, {"measurement": "Kd", "setting": "[2]", "value": 6.36, "unit": "µM"}]}
{"smiles": "O=C(CN(Cc1ccccc1)C(=O)C1OC(OS(=O)(=O)O)C(OS(=O)(=O)O)C(OS(=O)(=O)O)C1O)NC1CCCCC1", "note": "(centres undefined)", "values": [{"measurement": "Kd", "setting": "[1]", "value": 1160, "unit": "µM"}, {"measurement": "Kd", "setting": "[2]", "value": 587, "unit": "µM"}]}
{"smiles": "O=C(CN(Cc1ccccc1)C(=O)C1OC(OS(=O)(=O)O)C(OS(=O)(=O)O)C(OS(=O)(=O)O)C1OS(=O)(=O)O)NCc1ccccc1", "note": "(centres undefined)", "values": [{"measurement": "Kd", "setting": "[1]", "value": 206, "unit": "µM"}, {"measurement": "Kd", "setting": "[2]", "value": 104, "unit": "µM"}]}
